Test results published in ChEMBL document CHEMBL1781898, “Orally active achiral N-hydroxyformamide inhibitors of ADAM-TS4 (aggrecanase-1) and ADAM-TS5 (aggrecanase-2) for the treatment of osteoarthritis” (Bioorg Med Chem Lett, 2011).
pIC50: −log10 of the molar value.

Key:
[1] = target: T1, A disintegrin and metalloproteinase with thrombospondin motifs 4 (Homo sapiens, UniProt O75173); experiment: Inhibition of ADAMTS-4 assessed as substrate cleavage after 16 hrs by fluorescence assay
T1 sequence (O75173 whole entry): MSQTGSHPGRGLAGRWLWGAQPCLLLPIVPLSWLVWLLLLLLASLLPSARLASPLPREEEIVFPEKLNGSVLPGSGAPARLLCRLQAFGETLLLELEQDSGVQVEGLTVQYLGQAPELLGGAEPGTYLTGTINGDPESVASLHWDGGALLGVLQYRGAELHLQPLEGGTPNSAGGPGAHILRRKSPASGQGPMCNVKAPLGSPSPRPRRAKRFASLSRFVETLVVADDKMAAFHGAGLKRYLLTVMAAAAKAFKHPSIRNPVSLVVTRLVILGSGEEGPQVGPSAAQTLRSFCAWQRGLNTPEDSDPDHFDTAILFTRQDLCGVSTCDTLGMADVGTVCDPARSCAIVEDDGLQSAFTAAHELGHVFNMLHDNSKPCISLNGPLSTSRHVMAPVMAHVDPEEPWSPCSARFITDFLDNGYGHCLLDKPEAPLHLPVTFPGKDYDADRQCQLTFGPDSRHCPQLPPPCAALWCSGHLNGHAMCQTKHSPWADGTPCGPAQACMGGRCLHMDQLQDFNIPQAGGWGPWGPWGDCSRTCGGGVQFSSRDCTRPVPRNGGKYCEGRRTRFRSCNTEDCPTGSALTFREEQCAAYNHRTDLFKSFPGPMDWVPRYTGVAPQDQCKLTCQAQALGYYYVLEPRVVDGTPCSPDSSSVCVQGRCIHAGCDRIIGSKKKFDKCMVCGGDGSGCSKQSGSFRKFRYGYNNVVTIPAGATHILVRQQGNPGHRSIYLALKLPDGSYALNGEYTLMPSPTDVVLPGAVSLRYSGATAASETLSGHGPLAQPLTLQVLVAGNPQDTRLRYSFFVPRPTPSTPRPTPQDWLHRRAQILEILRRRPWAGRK
Outline: (§1)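 Enzyme inhibition IC50s derived from at least six measurements, standard errors normally <5% within an assay; a standard compound run to keep assay-to-assay variability within twofold.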

[2] = target: T2, A disintegrin and metalloproteinase with thrombospondin motifs 5 (Homo sapiens, UniProt Q9UNA0); experiment: Inhibition of ADAMTS-5 assessed as substrate cleavage after 16 hrs by fluorescence assay; outline: as §1
T2 sequence (Q9UNA0 whole entry): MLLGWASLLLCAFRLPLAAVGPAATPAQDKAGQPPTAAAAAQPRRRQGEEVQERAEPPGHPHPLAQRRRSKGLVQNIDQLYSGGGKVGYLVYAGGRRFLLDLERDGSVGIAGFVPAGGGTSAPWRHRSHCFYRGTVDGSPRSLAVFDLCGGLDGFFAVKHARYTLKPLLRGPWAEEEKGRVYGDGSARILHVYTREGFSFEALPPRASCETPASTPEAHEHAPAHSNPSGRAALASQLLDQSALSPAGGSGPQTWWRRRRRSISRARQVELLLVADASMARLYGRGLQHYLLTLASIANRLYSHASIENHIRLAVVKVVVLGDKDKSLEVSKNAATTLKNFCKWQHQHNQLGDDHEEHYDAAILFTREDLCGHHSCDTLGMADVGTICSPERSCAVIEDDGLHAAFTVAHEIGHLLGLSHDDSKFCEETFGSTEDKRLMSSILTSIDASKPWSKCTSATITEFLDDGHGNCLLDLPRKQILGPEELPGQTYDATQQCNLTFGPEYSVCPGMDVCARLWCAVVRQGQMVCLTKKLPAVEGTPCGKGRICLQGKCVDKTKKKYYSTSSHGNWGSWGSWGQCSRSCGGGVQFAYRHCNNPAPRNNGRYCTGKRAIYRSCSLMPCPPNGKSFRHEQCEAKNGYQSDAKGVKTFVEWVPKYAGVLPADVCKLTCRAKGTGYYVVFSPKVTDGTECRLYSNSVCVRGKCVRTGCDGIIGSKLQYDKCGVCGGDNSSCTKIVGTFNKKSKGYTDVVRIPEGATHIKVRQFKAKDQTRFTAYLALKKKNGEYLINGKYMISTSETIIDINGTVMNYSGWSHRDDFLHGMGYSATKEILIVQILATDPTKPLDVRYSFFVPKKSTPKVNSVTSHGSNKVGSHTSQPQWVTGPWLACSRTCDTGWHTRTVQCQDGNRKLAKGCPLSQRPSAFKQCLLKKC

Collagenase 3 = Collagenase 3 (Homo sapiens, UniProt P45452); experiment: Inhibition of recombinant human MMP-13 assessed as substrate cleavage after 20 hrs by fluorescence assay; outline: as §1
[3] = target: Matrix metalloproteinase-14 (Homo sapiens, UniProt P50281); experiment: Inhibition of recombinant human MMP-14 assessed as substrate cleavage after 20 hrs by fluorescence assay; outline: as §1
Interstitial collagenase = target: T3, Interstitial collagenase (Homo sapiens, UniProt P03956); experiment: Inhibition of recombinant human MMP-1 assessed as substrate cleavage after 20 hrs by fluorescence assay; outline: as §1
T3 sequence (P03956 whole entry): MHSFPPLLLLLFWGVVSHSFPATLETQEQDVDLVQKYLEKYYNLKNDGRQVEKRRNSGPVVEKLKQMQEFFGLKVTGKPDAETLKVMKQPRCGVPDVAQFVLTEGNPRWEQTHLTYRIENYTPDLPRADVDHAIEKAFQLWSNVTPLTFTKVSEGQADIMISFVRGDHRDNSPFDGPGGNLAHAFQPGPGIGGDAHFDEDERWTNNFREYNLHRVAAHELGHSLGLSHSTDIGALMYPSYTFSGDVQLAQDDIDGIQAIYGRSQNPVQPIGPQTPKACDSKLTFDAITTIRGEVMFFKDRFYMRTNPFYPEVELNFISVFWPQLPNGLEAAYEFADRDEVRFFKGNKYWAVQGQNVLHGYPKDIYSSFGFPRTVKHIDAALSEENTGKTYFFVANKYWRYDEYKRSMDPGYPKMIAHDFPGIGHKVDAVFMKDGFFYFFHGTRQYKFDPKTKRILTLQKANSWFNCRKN

[4] = target: 72 kDa type IV collagenase (Homo sapiens, UniProt P08253); experiment: Inhibition of recombinant human MMP-2 assessed as substrate cleavage after 20 hrs by fluorescence assay; outline: as §1
72 kDa type IV collagenase, sequence (P08253 whole entry): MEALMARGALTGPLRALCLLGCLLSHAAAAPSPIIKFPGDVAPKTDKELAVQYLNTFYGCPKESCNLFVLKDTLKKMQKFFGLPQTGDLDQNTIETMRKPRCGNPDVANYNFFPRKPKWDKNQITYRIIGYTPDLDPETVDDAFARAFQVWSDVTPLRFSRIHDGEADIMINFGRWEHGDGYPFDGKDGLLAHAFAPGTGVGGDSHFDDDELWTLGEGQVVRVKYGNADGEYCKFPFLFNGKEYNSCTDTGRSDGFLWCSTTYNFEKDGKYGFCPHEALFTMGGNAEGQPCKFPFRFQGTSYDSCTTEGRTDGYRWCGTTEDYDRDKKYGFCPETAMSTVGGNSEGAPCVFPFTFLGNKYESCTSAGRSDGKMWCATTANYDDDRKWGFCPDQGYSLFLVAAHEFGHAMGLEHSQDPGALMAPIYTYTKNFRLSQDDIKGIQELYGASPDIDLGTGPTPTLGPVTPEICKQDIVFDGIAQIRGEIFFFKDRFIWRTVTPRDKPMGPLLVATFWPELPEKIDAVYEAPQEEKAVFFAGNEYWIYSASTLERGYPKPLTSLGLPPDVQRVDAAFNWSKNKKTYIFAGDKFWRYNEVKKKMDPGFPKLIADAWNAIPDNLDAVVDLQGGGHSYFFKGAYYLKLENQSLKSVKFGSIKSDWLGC

[5] = target: Matrix metalloproteinase-9 (Homo sapiens, UniProt P14780); experiment: Inhibition of recombinant human MMP-9 assessed as substrate cleavage after 20 hrs by fluorescence assay; outline: as §1
Matrix metalloproteinase-9, sequence (P14780 whole entry): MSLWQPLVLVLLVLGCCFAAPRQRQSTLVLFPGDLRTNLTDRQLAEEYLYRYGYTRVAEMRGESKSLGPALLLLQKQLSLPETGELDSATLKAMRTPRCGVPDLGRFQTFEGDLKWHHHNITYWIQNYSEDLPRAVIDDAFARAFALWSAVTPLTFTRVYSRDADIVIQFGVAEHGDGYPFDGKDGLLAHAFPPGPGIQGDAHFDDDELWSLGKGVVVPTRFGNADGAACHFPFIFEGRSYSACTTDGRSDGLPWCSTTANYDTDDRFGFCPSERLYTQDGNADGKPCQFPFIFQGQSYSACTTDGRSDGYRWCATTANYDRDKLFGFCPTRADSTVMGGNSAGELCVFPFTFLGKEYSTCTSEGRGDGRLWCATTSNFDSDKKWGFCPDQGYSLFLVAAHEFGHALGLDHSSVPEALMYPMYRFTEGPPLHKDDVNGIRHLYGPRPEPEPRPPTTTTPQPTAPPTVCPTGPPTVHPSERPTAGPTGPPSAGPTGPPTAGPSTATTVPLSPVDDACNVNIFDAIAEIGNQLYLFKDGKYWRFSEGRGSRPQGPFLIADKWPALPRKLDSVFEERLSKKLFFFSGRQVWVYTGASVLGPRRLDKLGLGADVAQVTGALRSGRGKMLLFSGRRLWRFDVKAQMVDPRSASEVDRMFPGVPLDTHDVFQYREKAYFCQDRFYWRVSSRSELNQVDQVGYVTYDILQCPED

Cytochrome P450 3A4 = Cytochrome P450 3A4 (Homo sapiens, UniProt P08684); experiment: Inhibition of CYP3A4; format: ADME
Cytochrome P450 3A4, sequence (P08684 whole entry, canonical isoform): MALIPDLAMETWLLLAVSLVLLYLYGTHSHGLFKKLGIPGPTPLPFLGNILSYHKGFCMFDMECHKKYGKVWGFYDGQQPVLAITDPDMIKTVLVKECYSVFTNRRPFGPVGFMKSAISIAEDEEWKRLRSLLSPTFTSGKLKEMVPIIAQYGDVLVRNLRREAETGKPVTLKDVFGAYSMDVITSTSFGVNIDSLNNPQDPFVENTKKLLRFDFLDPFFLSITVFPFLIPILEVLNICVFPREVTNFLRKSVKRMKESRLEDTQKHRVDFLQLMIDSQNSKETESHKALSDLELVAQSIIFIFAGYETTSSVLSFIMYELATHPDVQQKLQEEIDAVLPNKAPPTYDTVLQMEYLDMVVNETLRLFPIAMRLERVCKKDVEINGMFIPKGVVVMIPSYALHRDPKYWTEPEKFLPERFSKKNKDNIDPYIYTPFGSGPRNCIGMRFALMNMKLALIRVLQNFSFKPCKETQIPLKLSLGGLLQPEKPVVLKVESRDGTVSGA
Outline: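 Inhibition of cytochrome P450 isoforms 1A2, 2C9, 2C19, 2D6 and 3A4, reported as pIC50.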

[6] = Intrinsic clearance in human liver microsomes; format: ADME, Microsome
Outline: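 Human liver microsome metabolism; intrinsic clearance expressed as μL/min/mg, reported as mean of eight separate experiments.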

pIC50 [1] | pIC50 [2] | pIC50 (Collagenase 3) | pIC50 [3] | pIC50 (Interstitial collagenase) | pIC50 [4] | pIC50 [5] | pIC50 (Cytochrome P450 3A4) | microsomal CLint [6] [µL/min/mg] | SMILES
8.57 | 7.19 | 6.11 | < 5.00 | < 5.00 | 5.85 | 5.92 |  |  | Cc1cc(Cl)ccc1CCC1CCN(S(=O)(=O)CC2(N(O)C=O)CCOCC2)CC1
8.06 | 7.21 |  |  |  |  |  |  |  | O=CN(O)C1(CS(=O)(=O)N2CCC(CCc3ccc(F)cc3C(F)(F)F)CC2)CCN(C(=O)C2CCC2)CC1
8.92 | 7.70 |  |  |  |  |  |  |  | Cc1cc(Cl)ccc1CCC1CCN(S(=O)(=O)CC2(N(O)C=O)CCN(C(=O)C3CCC3)CC2)CC1
7.04 |  | 5.85 | 5.85 | < 5.00 |  |  | < 5.00 |  | CC(C)(CS(=O)(=O)N1CCN(c2ccc(F)cc2)CC1)N(O)C=O
6.42 | 5.28 | 5.08 | < 5.00 | < 5.00 | < 5.00 | < 5.00 |  |  | Cc1cnc(C)c(CCC2CCN(S(=O)(=O)CC3(N(O)C=O)CCOCC3)CC2)c1
8.25 | 7.51 | < 6.22 | < 6.11 | < 5.00 | 6.21 | < 5.74 |  | < 2 | Cc1ccccc1CCC1CCN(S(=O)(=O)CC2(N(O)C=O)CCOCC2)CC1
 |  | 6.81 | 6.65 | < 5.00 |  |  | 6.00 |  | CC(CS(=O)(=O)N1CCN(c2ccc(F)cc2)CC1)N(O)C=O (racemic)
7.00 | 6.24 | 5.96 | 5.54 | < 5.00 | 5.96 | 5.07 |  | 3.8 | Cc1cccnc1CCC1CCN(S(=O)(=O)CC2(N(O)C=O)CCOCC2)CC1
6.28 |  | 6.24 | 5.54 | < 5.17 |  |  | < 5.00 |  | CN1CCC(CS(=O)(=O)N2CCN(c3ccc(F)cc3)CC2)(N(O)C=O)CC1
8.24 | 6.28 | 5.77 | < 5.00 | < 5.00 | 5.48 | < 5.00 |  | 2 | Cc1cc(S(C)(=O)=O)ccc1CCC1CCN(S(=O)(=O)CC2(N(O)C=O)CCOCC2)CC1
6.89 | 5.85 | < 5.00 | < 5.00 | < 5.00 | 5.12 | 5.05 |  |  | Cc1cc(C)c(CCC2CCN(S(=O)(=O)CC3(N(O)C=O)CCOCC3)CC2)cn1
6.96 | 6.20 | 5.23 | < 5.14 | < 5.00 | 5.46 | < 5.00 |  | 3.4 | Cc1ccncc1CCC1CCN(S(=O)(=O)CC2(N(O)C=O)CCOCC2)CC1
6.33 | 5.77 | 6.59 | 5.92 | < 5.00 | 6.82 | 6.17 |  | 8.8 | O=CN(O)C1(CS(=O)(=O)N2CCC(CCc3ccccc3)CC2)CCOCC1
7.28 | 5.72 | < 5.00 | < 5.00 | < 5.00 | < 5.00 | < 5.00 |  |  | Cc1noc(C)c1CCC1CCN(S(=O)(=O)CC2(N(O)C=O)CCCC2)CC1
7.54 | 6.51 | 5.34 | < 5.00 | < 5.00 | < 5.00 | < 5.00 |  | 6.5 | Cc1noc(C)c1CCC1CCN(S(=O)(=O)CC2(N(O)C=O)CCN(S(C)(=O)=O)CC2)CC1
7.29 | 5.82 | < 5.00 | < 5.00 | < 5.00 | < 5.00 | < 5.00 |  | 3.3 | Cc1noc(C)c1CCC1CCN(S(=O)(=O)CC2(N(O)C=O)CCC2)CC1
7.96 | 6.32 | < 5.00 | < 5.00 | < 5.00 | < 5.00 | < 5.00 |  | 31 | Cc1noc(C)c1CCC1CCN(S(=O)(=O)CC2(N(O)C=O)CCN(C(=O)N3CCC3)CC2)CC1
8.85 | 6.02 | < 5.00 | < 5.00 | < 5.00 | < 5.00 | < 5.00 |  | 3.7 | CS(=O)(=O)c1ccc(CCC2CCN(S(=O)(=O)CC3(N(O)C=O)CCOCC3)CC2)c(C2CC2)c1
6.40 | 5.27 | 5.70 | 5.10 | < 5.00 | 5.42 | < 5.00 |  | < 2 | Cc1ncccc1CCC1CCN(S(=O)(=O)CC2(N(O)C=O)CCOCC2)CC1
8.72 | 7.96 |  |  |  |  |  |  |  | Cc1cc(F)ccc1CCC1CCN(S(=O)(=O)CC2(N(O)C=O)CCN(C(=O)C3CCC3)CC2)CC1
7.62 | 6.09 | < 5.00 | < 5.00 | < 5.00 | < 5.00 | < 5.00 |  | < 2 | CC(=O)N1CCC(CS(=O)(=O)N2CCC(CCc3c(C)noc3C)CC2)(N(O)C=O)CC1
8.39 | 7.89 |  |  |  |  |  |  |  | Cc1ccccc1CCC1CCN(S(=O)(=O)CC2(N(O)C=O)CCN(C(=O)C3CCC3)CC2)CC1
7.32 | 5.82 | < 5.00 | < 5.00 | < 5.00 | < 5.00 | < 5.00 |  | 59 | Cc1noc(C)c1CCC1CCN(S(=O)(=O)CC2(N(O)C=O)CCCCCC2)CC1
7.70 | 6.07 | < 5.39 | < 5.12 | < 5.00 | < 5.00 | < 5.00 |  |  | Cc1noc(C)c1CCC1CCN(S(=O)(=O)CC2(N(O)C=O)CCCCC2)CC1

SMILES | pIC50 [1] | pIC50 [2] | pIC50 (Collagenase 3) | pIC50 [3] | pIC50 (Interstitial collagenase) | pIC50 [4] | pIC50 [5] | pIC50 (Cytochrome P450 3A4) | microsomal CLint [6] [µL/min/mg]
Cc1cc(C(F)(F)F)ccc1CCC1CCN(S(=O)(=O)CC2(N(O)C=O)CCN(C(=O)C3CCC3)CC2)CC1 | 8.92 | 7.10 |  |  |  |  |  |  | 
